This is an account of results in ChEMBL document CHEMBL3352771, “3-Cyano-3-aza-β-amino Acid Derivatives as Inhibitors of Human Cysteine Cathepsins” (ACS Med Chem Lett, 2014).

Assay [1] has as its target T1, Cathepsin S (Homo sapiens, UniProt P25774). Kind of assay: Inhibition of human cathepsin S assessed as second order rate constant using Z-Phe-Arg-AMC fluorogenic substrate incubated for 60 mins.
Target sequence in this assay (P25774 115-331 limits assumed): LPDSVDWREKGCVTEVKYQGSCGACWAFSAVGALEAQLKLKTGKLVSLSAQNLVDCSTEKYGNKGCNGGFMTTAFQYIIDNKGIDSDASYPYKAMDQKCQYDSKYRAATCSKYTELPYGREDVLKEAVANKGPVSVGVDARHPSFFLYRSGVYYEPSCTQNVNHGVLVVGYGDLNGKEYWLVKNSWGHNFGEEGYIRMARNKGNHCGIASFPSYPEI
Assay [2] deals with T1, Cathepsin S. In words: Inhibition of human cathepsin S using Z-Phe-Arg-AMC fluorogenic substrate fluorogenic substrate incubated for 60 mins. In a few lines: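 Z-Phe-Arg-AMC substrate at 40 μM final (0.74 × Km), monitored over 60 min. Duplicate runs at five inhibitor concentrations. Steady-state rates fitted by nonlinear regression, v_s = v0/(1+[I]/IC50). Ki converted using IC50/(1+[S]/Km).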
Target sequence in this assay (P25774 whole entry): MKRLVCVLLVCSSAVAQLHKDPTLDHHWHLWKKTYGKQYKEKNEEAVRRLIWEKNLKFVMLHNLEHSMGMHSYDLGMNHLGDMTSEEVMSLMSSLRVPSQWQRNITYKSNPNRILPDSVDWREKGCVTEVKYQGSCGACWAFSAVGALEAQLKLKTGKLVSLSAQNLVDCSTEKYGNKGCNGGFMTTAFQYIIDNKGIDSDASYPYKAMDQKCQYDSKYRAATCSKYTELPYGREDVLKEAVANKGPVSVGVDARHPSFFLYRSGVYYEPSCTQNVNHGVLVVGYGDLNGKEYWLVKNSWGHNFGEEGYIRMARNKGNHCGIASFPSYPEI

A further assay concerns the target Cathepsin B (Homo sapiens, UniProt P07858). In words: Inhibition of human cathepsin B using Z-Arg-Arg-pNA chromogenic substrate fluorogenic substrate incubated for 30 mins. In a few lines: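 Chromogenic readout with Z-Arg-Arg-pNA at 500 μM final (0.45 × Km), followed over 30 min. Duplicate runs at five inhibitor concentrations. IC50 obtained by nonlinear regression of steady-state rates, v_s = v0/(1+[I]/IC50). Ki derived as IC50/(1+[S]/Km).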

For assay [3], the target named is Cathepsin K (Homo sapiens) (UniProt P43235). Kind of assay: Inhibition of human cathepsin K assessed as second order rate constant using Z-Leu-Arg-AMC fluorogenic substrate incubated for 60 mins.
Sequence of Cathepsin K (Homo sapiens) (P43235 whole entry, looked up): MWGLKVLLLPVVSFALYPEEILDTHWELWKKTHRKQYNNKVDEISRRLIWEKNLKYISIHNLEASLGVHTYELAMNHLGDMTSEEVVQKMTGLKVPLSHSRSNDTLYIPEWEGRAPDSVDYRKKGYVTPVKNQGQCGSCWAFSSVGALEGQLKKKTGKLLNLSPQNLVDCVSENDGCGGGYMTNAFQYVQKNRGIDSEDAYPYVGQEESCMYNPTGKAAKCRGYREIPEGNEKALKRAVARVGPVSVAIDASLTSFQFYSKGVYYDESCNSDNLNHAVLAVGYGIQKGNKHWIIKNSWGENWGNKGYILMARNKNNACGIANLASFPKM
A further assay concerns the target Procathepsin L (Homo sapiens, UniProt P07711). In words: Inhibition of human cathepsin L using Z-Phe-Arg-pNA chromogenic substrate fluorogenic substrate incubated for 30 mins. In a few lines: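 Duplicate measurements at five inhibitor concentrations. IC50 from nonlinear regression of steady-state rates, v_s = v0/(1+[I]/IC50). Ki obtained as IC50/(1+[S]/Km).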

Assay [4] deals with T1, Cathepsin S. Kind of assay: Inhibition of human cathepsin S assessed half life for enzyme-inhibitor complex using Z-Phe-Arg-AMC fluorogenic substrate fluorogenic substrate incubated for 60 mins. A digest of the protocol:
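Complex half-lives calculated from koff values for cathepsin K and cathepsin S. Progress curves used fluorescence emission at 440 nm with excitation at 360 nm. First-order rate constants kobs plotted against inhibitor concentration.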
Target sequence in this assay (P25774 115-331 limits assumed): as the sequence (P25774 115-331 limits assumed) above

Molecules are shown by their SMILES.

Sequence of Procathepsin L (P07711 whole entry): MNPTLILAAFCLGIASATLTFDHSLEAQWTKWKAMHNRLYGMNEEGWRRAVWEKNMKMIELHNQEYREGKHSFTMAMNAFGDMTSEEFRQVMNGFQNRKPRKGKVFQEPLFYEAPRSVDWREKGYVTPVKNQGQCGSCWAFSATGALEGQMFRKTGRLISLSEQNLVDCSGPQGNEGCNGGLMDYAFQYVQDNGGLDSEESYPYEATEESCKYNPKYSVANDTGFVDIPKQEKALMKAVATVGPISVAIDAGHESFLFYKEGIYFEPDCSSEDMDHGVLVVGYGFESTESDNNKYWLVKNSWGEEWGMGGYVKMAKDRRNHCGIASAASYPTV

As to `CC(C)(C)OC(=O)NN(C#N)CC(=O)N(Cc1ccccc1)Cc1ccccc1`, the K on Cathepsin S [1] is 2580 ×10³ /M/s; in assay [3], 52900 ×10³ /M/s. Also, the figures for the Ki at Cathepsin S [2], on Cathepsin B and on Procathepsin L were 0.13 nM, 0.406 nM and 185 nM, respectively.

For `CN(Cc1ccccc1)C(=O)CN(C#N)NC(=O)OC(C)(C)C`, the K at Cathepsin S [1] is 1590 ×10³ /M/s; in assay [3], 28900 ×10³ /M/s. Besides, the Ki came out at 0.176 nM at Cathepsin S [2], 0.459 nM on Cathepsin B and 228 nM at Procathepsin L.

For the compound `CC(C)(C)OC(=O)NN(C#N)CC(=O)N1CCOCC1`, the K on Cathepsin S [1] amounted to 757 ×10³ /M/s; in assay [3], 19000 ×10³ /M/s. Moreover, the results for the Ki on Cathepsin S [2], at Cathepsin B and on Procathepsin L were 0.777 nM, 3.56 nM and 573 nM, respectively. The same compound showed a T1/2 on Cathepsin S [4] of 10 min.

In the case of `CN(C(=O)OC(C)(C)C)N(C#N)CC(=O)N1CCOCC1`, the K at Cathepsin S [1] is 0.461 ×10³ /M/s; in assay [3], 4.05 ×10³ /M/s. Besides, the Ki on Cathepsin S [2] is 793 nM; on Cathepsin B, 194 nM; on Procathepsin L it was 1690 nM.

Take `CCCN1CCN(c2ccc(C(=O)NC3(C(=O)NCC#N)CCCCC3)cc2)CC1` [BALICATIB]: the Ki on Cathepsin S [2] came to 30100 nM; at Cathepsin B it was 3800 nM; on Procathepsin L, 3260 nM.

One may read the Ki as the dissociation constant of the complex between target and ligand, obtained from inhibition or displacement.
